Test results reported in ChEMBL document CHEMBL3045617, “Synthesis and antiviral activities of cyanoacrylate derivatives containing an alpha-aminophosphonate moiety” (J Agric Food Chem, 2008).
Values after ≈ are worked out from the molar mass of the structure shown.

How the values were obtained:
Tobacco mosaic virus [1] = experiment: Antiviral activity against Tobacco mosaic virus (TMV) pre-treated with 250 ug/mL compound for 30 min followed by inoculation on left side of Nicotiana tabacum leaves assessed as virus inactivation effect measured 3 to 4 days post viral infection; type: functional
In short: (§1)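 Purified TMV is mixed with an equal volume of compound solution for 30 min. The mixture is rub-inoculated on the left half of N. tabacum leaves, and a solvent–virus mixture on the right half serves as control. Local lesions are recorded 3-4 days after inoculation. Inhibition % = (control − treated average lesions)/control × 100. Three repetitions. EC50 is derived from tests at several concentrations.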

Tobacco mosaic virus [2] = experiment: Antiviral activity against Tobacco mosaic virus (TMV) inoculated on 500 ug/mL compound smeared Nicotiana tabacum leaves assessed as protective effect against viral infection measured 3 to 4 days post viral infection; type: functional
In short: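 Half-leaf assay on same-age N. tabacum leaves. The compound solution is applied to the left half and solvent to the right half as control. After 12 h, leaves dusted with silicon carbide are brush-inoculated with purified TMV (6 × 10^-3 mg/mL) and then rinsed with water. Local lesions are counted 3-4 days later. Inhibition % = (control lesions − treated lesions)/control lesions × 100. Three repetitions.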

Tobacco mosaic virus [3] = experiment: Antiviral activity against Tobacco mosaic virus (TMV) pre-treated with compound for 30 min followed by inoculation on left side of Nicotiana tabacum leaves assessed as virus inactivation effect measured 3 to 4 days post viral infection; type: functional, organism-based; in short: as §1
Tobacco mosaic virus [4] = experiment: Antiviral activity against Tobacco mosaic virus (TMV) pre-treated with 125 ug/mL compound for 30 min followed by inoculation on left side of Nicotiana tabacum leaves assessed as virus inactivation effect measured 3 to 4 days post viral infection; type: functional; in short: as §1
Tobacco mosaic virus [5] = experiment: Antiviral activity against Tobacco mosaic virus (TMV) inoculated on whole Nicotiana tabacum leaves followed by smearing with 500 ug/mL compound solution on left side of leaves assessed as viral infection curative effect measured 3 to 4 days post viral infection; type: functional
In short: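 Whole same-age N. tabacum leaves are brush-inoculated with purified TMV (6 × 10^-3 mg/mL), washed with water and dried. The compound solution is then applied to the left half and solvent to the right half as control. Local lesions are counted 3-4 days after inoculation. Inhibition % is calculated from average lesion counts, control versus treated. Three repetitions.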

Tobacco mosaic virus [6] = experiment: Antiviral activity against Tobacco mosaic virus (TMV) pre-treated with 62.5 ug/mL compound for 30 min followed by inoculation on left side of Nicotiana tabacum leaves assessed as virus inactivation effect measured 3 to 4 days post viral infection; type: functional; in short: as §1
Tobacco mosaic virus [7] = experiment: Antiviral activity against Tobacco mosaic virus (TMV) pre-treated with 500 ug/mL compound for 30 min followed by inoculation on left side of Nicotiana tabacum leaves assessed as virus inactivation effect measured 3 to 4 days post viral infection; type: functional; in short: as §1
Tobacco mosaic virus [8] = experiment: Antiviral activity against Tobacco mosaic virus (TMV) pre-treated with 30.7 ug/mL compound for 30 min followed by inoculation on left side of Nicotiana tabacum leaves assessed as virus inactivation effect measured 3 to 4 days post viral infection; type: functional; in short: as §1

| Structure (SMILES) | Activity (Tobacco mosaic virus [1]) | Activity (Tobacco mosaic virus [2]) | EC50 (Tobacco mosaic virus [3]) | Activity (Tobacco mosaic virus [4]) | Activity (Tobacco mosaic virus [5]) | Activity (Tobacco mosaic virus [6]) | Activity (Tobacco mosaic virus [7]) | Activity (Tobacco mosaic virus [8]) |
| --- | --- | --- | --- | --- | --- | --- | --- | --- |
| CCCCOP(=O)(OCCCC)C(N/C(SC)=C(/C#N)C(=O)OC)c1ccccc1 (stereo not given) | 70.2% | 55.9% | 55.5 µg/mL (≈ 122 µM) | 66.9% | 60.2% | 53.7% | 92.8% | 37.6% |
| CCCOP(=O)(OCCC)C(N/C(SC)=C(/C#N)C(=O)NCc1ccccc1)c1ccccc1 (stereo not given) | – | 42.4% | – | – | 53.8% | – | 50% | – |
| CCCOP(=O)(OCCC)C(N/C(SC)=C(/C#N)C(=O)OCC)c1ccccc1 (stereo not given) | 50.1% | 41.6% | 159 µg/mL (≈ 361 µM) | 47.9% | 50.5% | 33.1% | 71% | 20.9% |
| CCOP(=O)(OCC)C(N/C(SC)=C(/C#N)C(N)=O)c1ccccc1 (stereo not given) | – | 55.6% | – | – | 54.4% | – | 60.8% | – |
| CCCOP(=O)(OCCC)C(N/C(SC)=C(/C#N)C(=O)OCCOCC)c1ccccc1 (stereo not given) | – | 43.1% | – | – | 43.2% | – | 51.5% | – |
| CCOCCOC(=O)/C(C#N)=C(\NC(c1ccccc1F)P(=O)(OCC)OCC)SC (stereo not given) | 48.8% | 48.3% | 167 µg/mL (≈ 353 µM) | 44.2% | 52.7% | 34.4% | 70% | 20.8% |
| CCOP(=O)(OCC)C(N/C(SC)=C(/C#N)C(=O)NCc1ccccc1)c1ccccc1F (stereo not given) | 58.9% | 47.7% | 128 µg/mL (≈ 260 µM) | 48.9% | 49.9% | 41.2% | 73.4% | 29% |
| CCOC(=O)/C(C#N)=C(\NC(c1ccccc1F)P(=O)(OCC)OCC)SC (stereo not given) | 64.1% | 48.3% | 118 µg/mL (≈ 275 µM) | 50.1% | 50.7% | 39.1% | 74.1% | 30.7% |
| CCOP(=O)(OCC)C(N/C(SC)=C(/C#N)C(=O)OC)c1ccccc1F (stereo not given) | 69.7% | 44% | 55.3 µg/mL (≈ 133 µM) | 60.6% | 58.4% | 52.5% | 92.1% | 40.8% |
| CCOC(=O)/C(C#N)=C(\NC(c1ccccc1)P(=O)(OC(C)C)OC(C)C)SC (stereo not given) | – | 37.6% | – | – | 42.8% | – | 37.8% | – |
| CCOP(=O)(OCC)C(N/C(SC)=C(/C#N)C(N)=O)c1ccccc1F (stereo not given) | 49% | 42.8% | 151 µg/mL (≈ 376 µM) | 46.2% | 25.4% | 35.8% | 70.7% | 26.9% |
| CCOCCOC(=O)/C(C#N)=C(\NC(c1ccccc1)P(=O)(OCC)OCC)SC (stereo not given) | – | 41.2% | – | – | 55.2% | – | 46.8% | – |
| CCCCOP(=O)(OCCCC)C(N/C(SC)=C(/C#N)C(=O)OCCOCC)c1ccccc1 (stereo not given) | 62% | 44.4% | 87.9 µg/mL (≈ 171 µM) | 53.8% | 51.8% | 42.8% | 80.6% | 27.8% |
| CS/C(NC(c1ccccc1)P(=O)(OC(C)C)OC(C)C)=C(\C#N)C(N)=O (stereo not given) | – | 54.4% | – | – | 28.8% | – | 5.7% | – |
| CCOP(=O)(OCC)C(N/C(SC)=C(/C#N)C(=O)OC)c1ccccc1 (stereo not given) | – | 29.6% | – | – | 56.7% | – | 64.1% | – |
| CCCOP(=O)(OCCC)C(N/C(SC)=C(/C#N)C(=O)OC)c1ccccc1 (stereo not given) | – | 44.4% | – | – | 37.7% | – | 47.1% | – |
| CS/C(NC(c1ccccc1)P(=O)(OC(C)C)OC(C)C)=C(\C#N)C(=O)NCc1ccccc1 (stereo not given) | – | 39% | – | – | 52.9% | – | 51.5% | – |
| COC(=O)/C(C#N)=C(\NC(c1ccccc1)P(=O)(OC(C)C)OC(C)C)SC (stereo not given) | – | 40.8% | – | – | 43.3% | – | 45.7% | – |
| CCOCCOC(=O)/C(C#N)=C(\NC(c1ccccc1)P(=O)(OC(C)C)OC(C)C)SC (stereo not given) | – | 38.4% | – | – | 35.1% | – | 55.9% | – |
| CCCOP(=O)(OCCC)C(N/C(SC)=C(/C#N)C(N)=O)c1ccccc1 (stereo not given) | – | 45.8% | – | – | 53.9% | – | 63% | – |
| CCCCOP(=O)(OCCCC)C(N/C(SC)=C(/C#N)C(=O)NCc1ccccc1)c1ccccc1 (stereo not given) | – | 45% | – | – | 28.4% | – | 11% | – |
| CCOP(=O)(OCC)C(N/C(SC)=C(/C#N)C(=O)NCc1ccccc1)c1ccccc1 (stereo not given) | – | 55.1% | – | – | 55% | – | 51.9% | – |
| CCCCOP(=O)(OCCCC)C(N/C(SC)=C(/C#N)C(=O)OCC)c1ccccc1 (stereo not given) | 65.7% | 56.5% | 62.6 µg/mL (≈ 134 µM) | 51.6% | 55.8% | 48.5% | 84% | 42.6% |
| CNCC(=O)N[C@@H](CO)C(=O)N[C@H]1[C@H](O)[C@@H](O)[C@H](n2ccc(N)nc2=O)O[C@@H]1C(N)=O [NINGNANMYCIN] | 80% | 59.9% | 50.9 µg/mL (≈ 115 µM) | 70% | 55.8% | 60.1% | 99.5% | 42.1% |
| CCCCOP(=O)(OCCCC)C(N/C(SC)=C(/C#N)C(N)=O)c1ccccc1 (stereo not given) | – | 40.2% | – | – | 25.4% | – | 9.6% | – |
